DDE Tn7 FP inh: inhibitors of Tn7 peptide binding to human fibrin DD(E); P02675; FP displacement of FITC-Tn7 peptide from fibrin DD(E); 0% = median of compound wells per plate; inhibition, % at 8.3 µM; 0.13% of 370,000 active; AID 720508;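 active means inhibition above the mean of compounds falling within the control limits plus 3 SD of them, cut at about 14% in these data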
Target sequence (P02675 whole entry, looked up): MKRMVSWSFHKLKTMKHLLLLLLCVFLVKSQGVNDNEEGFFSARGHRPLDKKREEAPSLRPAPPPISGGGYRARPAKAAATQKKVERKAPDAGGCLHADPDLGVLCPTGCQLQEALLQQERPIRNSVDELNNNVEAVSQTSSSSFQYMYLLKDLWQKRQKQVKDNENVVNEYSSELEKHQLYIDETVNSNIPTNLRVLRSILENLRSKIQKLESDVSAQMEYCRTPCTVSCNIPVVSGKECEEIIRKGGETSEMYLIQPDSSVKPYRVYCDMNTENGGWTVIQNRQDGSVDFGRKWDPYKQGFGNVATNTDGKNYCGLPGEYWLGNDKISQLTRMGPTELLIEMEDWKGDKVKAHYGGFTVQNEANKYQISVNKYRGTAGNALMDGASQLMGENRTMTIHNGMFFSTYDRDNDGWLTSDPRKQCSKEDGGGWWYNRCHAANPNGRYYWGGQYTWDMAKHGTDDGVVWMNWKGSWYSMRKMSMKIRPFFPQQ
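Assay system: human fibrin DD(E). Input: DD(E) 2 µM final. Medium: Tris buffer with calcium and detergent, pH 7.8. Compound dosing: single point at 8.3 µM. Timing: 10 min plus 3 h, room temperature. Technique: fluorescence polarization of the labelled Tn7 tracer. Read-out: percent inhibition. Replicates: singlicate testing.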
cardiac RTF act: cardiac RTF calcium sensitization; IANBD-labeled TnC RTF fluorescence at EC20 calcium; 0% EC20 calcium, 100% full calcium; 0.24% of 340,000 active; AID 493008; activation, % at 7.2 µM; P19429+P45379;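 active means activation above the mean over all tested compounds plus 3 SD, cut at about 30% in these data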;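 further: rise in fluorescence read as greater calcium sensitivity of cardiac thin filaments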
RTF Ca sens inh: cardiac RTF calcium desensitization; P19429+P45379; IANBD-labeled cardiac RTF, Ca2+ fluorescence; inhibition, % at 7.15 µM; 0.12% of 340,000 active; AID 493244;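 active means inhibition above the mean inhibition of all tested compounds plus 3 SD, cut at about 17% in these data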;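 further: assay run at fixed EC70 calcium of 1.6 mM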
Tn6 DDE FP: inhibitors of Tn6 peptide binding to human fibrin DD(E); 0.21% of 370,000 active; inhibition, % at 8.3 µM; AID 720509; P02675; Fibrin DD(E) TRITC-Tn6 fluorescence polarization displacement;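 active means inhibition above a per-campaign cutoff: mean of compounds within control limits plus 3 SD, cut at about 15% in these data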
CRFBP-R2 block: antagonists of CRF-binding protein/CRF-R2 receptor complex. HEK293 CRF-R2/CRF-BP, CRF-induced calcium fluorescence. inhibition, % at 11.8 µM. 0.59% of 350,000 active. AID 588475;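 active means inhibition of the ligand-induced calcium signal above about 50% at the single tested concentration, limit read from the data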
CRFBP-R2 agonist: CRF-BP/CRF-R2 complex agonism; HEK293 CRF-R2/CRF-BP, calcium dye fluorescence (FLIPR); percent of saturating CRF peptide response; activation, % at 13.2 µM; 0.46% of 350,000 active;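 active means activation of at least 50%, plus an integration ratio under a set limit after plate pattern correction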
Tn6 DDE ctr: DD(E)-Tn6 binding inhibition, counter-screen; shares compounds with Tn6 DDE FP; Fibrin DD(E), TRITC-Tn6 fluorescence polarization displacement; 0% = median of compound wells, not DMSO; inhibition, % at 8.3 µM; 2% of 680 active;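 active means inhibition above the mean of test compounds lying between the control limits plus 3 SD of those, cut at about 14% in these data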
Tn6 DDE conf: confirmation of inhibitors of Tn6 binding to human fibrin DD(E); shares compounds with Tn6 DDE FP; FP displacement of TRITC-Tn6 peptide from DD(E); 0% = per-plate median of test wells; 10% of 680 active; inhibition, % at 8.3 µM;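 active means inhibition above the mean of compounds lying within the control limits plus 3 SD, cut at about 16% in these data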
Of the large screens only hits and unclear results are named; the others gave an inactive call (follow-up assays come after a bar, where shown). Hits are enriched below; roughly 1.4% of the tested compounds scored in any of these assays.

CC(C)(C)N(NC(=O)NCCCl)C(=O)c1ccccc1Cl	none (no result: cardiac RTF act, RTF Ca sens inh, CRFBP-R2 block, CRFBP-R2 agonist)
CCn1ccc(=N)cc1	Tn6 DDE FP 20 | Tn6 DDE ctr inactive | Tn6 DDE conf inactive
O=C(Nc1ccc2nn(-c3ccccc3)nc2c1)c1ccc(Br)o1	Tn6 DDE FP 17 | Tn6 DDE ctr inactive | Tn6 DDE conf inactive
COc1ccc2cc(C(=O)Nc3ccc(S(N)(=O)=O)cc3)sc(=O)c2c1OC	Tn6 DDE FP 18 | Tn6 DDE ctr inactive | Tn6 DDE conf inactive
COc1cccc(C(O)c2nc(-c3cc(F)cc(F)c3)cs2)c1 (stereo not given)	none (no result: cardiac RTF act, RTF Ca sens inh, CRFBP-R2 block, CRFBP-R2 agonist)
O=C(c1ccc(Cl)cc1)C1CCN(c2ncnc3sccc23)CC1	none (no result: cardiac RTF act, RTF Ca sens inh, CRFBP-R2 block, CRFBP-R2 agonist)
COC(=O)[C@]12C[C@H](CC(=O)NCc3ccc(OC)c(OC)c3)C(=O)N(CCc3ccc(OC)c(OC)c3)C1=C[C@H](COCc1ccccc1)O[C@@H]2C	Tn6 DDE FP 15 (no result: cardiac RTF act, RTF Ca sens inh, CRFBP-R2 block, CRFBP-R2 agonist) | Tn6 DDE ctr inactive | Tn6 DDE conf inactive
COc1ccc(-n2nnnc2C(c2ccccc2OC(F)(F)F)N2CCN(C/C=C/c3ccccc3)CC2)cc1 (stereo not given)	none (no result: cardiac RTF act, RTF Ca sens inh, CRFBP-R2 block, CRFBP-R2 agonist)
COc1ccc(NC(=O)c2oc3ccccc3c2NC(=O)COc2ccccc2OC)c(OC)c1	Tn6 DDE FP 18 | Tn6 DDE ctr inactive | Tn6 DDE conf inactive
C[C@@H]1CN(Cc2nc(-c3ccc(Cl)cc3)no2)C[C@H](C)O1	Tn6 DDE FP 17 | Tn6 DDE ctr inactive | Tn6 DDE conf inactive
Cc1cc2ccccc2n1CCNC(=O)c1ccc(S(=O)(=O)N2CCCCC2)cc1	Tn6 DDE FP 62 | Tn6 DDE ctr inactive | Tn6 DDE conf 31
COc1ccc(NC(=O)c2oc3ccccc3c2NC(=O)c2ccc(OC)c(OC)c2)c(OC)c1	none
COc1cccc2c1C(=O)c1c(O)c3c(c(O)c1C2=O)CC(O)(C(C)=O)CC3OC1CC(N(C)C)C(O)C(C)O1 (stereo not given)	cardiac RTF act 190, Tn6 DDE FP active, CRFBP-R2 agonist 89 | Tn6 DDE ctr inactive | Tn6 DDE conf 93
Cc1cc(-c2nnn(CCCOC(C)(C)C)c2C)ccc1-c1cn(CCCOC(C)(C)C)nn1	Tn6 DDE FP 17 (no result: cardiac RTF act, RTF Ca sens inh) | Tn6 DDE ctr inactive | Tn6 DDE conf inactive
COc1cccc(OC)c1NC(=O)OCCN1CCCC12CCC(c1ccccc1)CC2 (stereo not given)	none (no result: cardiac RTF act, RTF Ca sens inh, CRFBP-R2 block, CRFBP-R2 agonist)
CCCCC(CC)C(=O)N1CCN(C(=O)c2ccco2)CC1 (stereo not given)	Tn6 DDE FP 17 | Tn6 DDE ctr inactive | Tn6 DDE conf inactive
O=C(NCc1cccc(Cl)c1)c1cccc(S(=O)(=O)N2CCCCC2)c1	none
COc1cc(C2C(C#N)=C(N)Oc3cc(O)ccc32)cc2c1OCO2 (stereo not given)	none
Cc1ccc(C2NC(=O)c3c(sc4c3CCN(C)C4)N2)s1 (stereo not given)	Tn6 DDE FP 18 | Tn6 DDE ctr inactive | Tn6 DDE conf inactive
COc1cccc(CN2CC(C(=O)NCc3cnn(C)c3)CCC2=O)c1 (stereo not given)	none
Cc1ccc(CN2CCCCC(NC(=O)c3ccc(F)c(F)c3)C2=O)cc1 (stereo not given)	none (no result: cardiac RTF act, RTF Ca sens inh, CRFBP-R2 block, CRFBP-R2 agonist)
COc1ccccc1C(=O)COC(=O)C(NC(=O)Cc1ccccc1)C(C)C (stereo not given)	Tn6 DDE FP active | Tn6 DDE ctr inactive | Tn6 DDE conf inactive
CCOC(=O)c1c(NC(=O)CC2Nc3ccccc3NC2=O)sc(C)c1C (stereo not given)	none
COc1ccc(C(=O)ON=C2CCN(c3ccc([N+](=O)[O-])cc3)CC2)cc1	none
COC(=O)c1ccc(Cn2ccc3ccc(-c4ccc5ccn(C(=O)c6ccccc6)c5c4)cc32)cc1	none (no result: cardiac RTF act, RTF Ca sens inh, CRFBP-R2 block, CRFBP-R2 agonist)
COC(=O)c1ccc(-c2ccc3c(c2)[C@]2(CCC[C@@H](O)[C@@H]2NC(=O)CCc2ccccc2)C(=O)N3Cc2ccccc2)cc1	none (no result: cardiac RTF act, RTF Ca sens inh, CRFBP-R2 block, CRFBP-R2 agonist)
Nc1nnc(CCC2CCCCC2)s1	Tn6 DDE FP 17 | Tn6 DDE ctr inactive | Tn6 DDE conf inactive
COc1ccc(-c2csc(Nc3ccccc3)[n+]2Cc2ccccc2)cc1	none
O=C(NCCN1C(=O)C2C3C=CC(C3)C2C1=O)c1cc(F)cc(F)c1 (stereo not given)	none (no result: cardiac RTF act, RTF Ca sens inh, CRFBP-R2 block, CRFBP-R2 agonist)
COc1cc(C(=O)NC(=S)NCc2ccncc2)cc(OC)c1OC	none (no result: cardiac RTF act, RTF Ca sens inh)
Cc1csc(SCC(=O)NCc2cccc(Cl)c2)n1	Tn6 DDE FP 17 | Tn6 DDE ctr inactive | Tn6 DDE conf inactive
Cc1cc(C)c(S(=O)(=O)NCCn2c(C)cc3ccccc32)c(C)c1	Tn6 DDE FP 56 | Tn6 DDE ctr inactive | Tn6 DDE conf 23
Cc1c(C(=O)N2CCc3ccccc32)oc2ccccc12	none
CCN1C=C(Cc2ccc(F)cc2)C2=C(C1)C(c1ccc(F)cc1)C(C#N)=C(N)O2 (stereo not given)	Tn6 DDE FP 18 | Tn6 DDE ctr inactive | Tn6 DDE conf inactive
Cc1ccccc1N(C(=O)c1snc(C(N)=O)c1N)C(C(=O)NC1CCCCC1)c1ccc(O)cc1 (stereo not given)	none
CCCCn1c(N)c(N(CCC(C)C)C(=O)c2cc(S(=O)(=O)N3CCOCC3)ccc2F)c(=O)[nH]c1=O	none
CC[n+]1ccccc1/C=C/c1ccc(N(C)C)cc1	none
Cc1cc2ccccc2n1CCNC(=O)Cc1ccccc1	Tn6 DDE FP 26 | Tn6 DDE ctr inactive | Tn6 DDE conf inactive
CCn1c(=O)c2ccccc2n2c(SCC(=O)N3CCCc4ccccc43)nnc12	Tn6 DDE FP 15 | Tn6 DDE ctr inactive | Tn6 DDE conf inactive
CC(OC(=O)c1cccc([N+](=O)[O-])c1)C(=O)N1CCc2ccccc21 (stereo not given)	Tn6 DDE FP 16 | Tn6 DDE ctr inactive | Tn6 DDE conf inactive
COc1cc(N(C)C)ccc1C=c1c2ccccc2n2c1cc(-c1ccccc1)[n+]2C	none
COc1ccc(NC(=O)C(c2cc3c(cc2[N+](=O)[O-])OCO3)N(C)C)cc1 (stereo not given)	Tn6 DDE FP 15 | Tn6 DDE ctr inactive | Tn6 DDE conf inactive
COc1ccccc1N1CCN(CC(=O)Nc2ccc(C)c(F)c2)CC1	none
CC(C)c1ccc(CNc2nnnn2C)cc1	Tn6 DDE FP 19 | Tn6 DDE ctr inactive | Tn6 DDE conf inactive
C[n+]1cc2c3c(ccc2c2ccc4cc5c(cc4c21)OCO5)OCO3	Tn6 DDE FP 27 (no result: cardiac RTF act, RTF Ca sens inh, CRFBP-R2 block, CRFBP-R2 agonist) | Tn6 DDE ctr inactive | Tn6 DDE conf 20
Cc1ccc(NC(=O)C(OC(=O)c2ccc(NC(N)=O)cc2)c2ccccc2)cc1Cl (stereo not given)	Tn6 DDE FP 34 | Tn6 DDE ctr inactive | Tn6 DDE conf inactive
